Test results: ChEMBL document CHEMBL1123555, “1,2-Bis(sulfonyl)hydrazines. 3. Effects of structural modification on antineoplastic activity” (1987)

Legend:
Mus musculus [1] = species on record: Mus musculus; test: Antitumor activity against L1210 leukemia cells in mice (activity expressed as average survival time of treated/control animals x 100); type: functional
Method in brief: (§1)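 Compound given ip as a fine suspension (homogenized in drops of 20% aqueous Tween 80, made to volume with isotonic saline) at 10-150 mg/kg per day, once daily for 6 consecutive days starting 24 h after implantation. Vehicle-injected tumor-bearing controls were included. Read-out was survival time; body-weight change over therapy was the toxicity indicator.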

[2] = Antitumor activity against mouse B16 melanoma cells, calculated as average change in body weight from onset to termination of therapy; type: functional
Method in brief: (§2)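 Tumor-bearing mice in groups of five, dosed i.p. daily for 6 days from 24 h post-implantation with suspensions in Tween 80/isotonic saline at 10-150 mg/kg per day; vehicle controls run alongside. Mice weighed during the experiment. Average percent body-weight change from onset to termination of therapy was taken as the toxicity index, reported at the optimal-survival dose.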

Mus musculus [3] = species on record: Mus musculus; test: Antitumor activity against B16 melanoma cells in mice. Activity is expressed as optimal effective dose.; type: functional
Method in brief: (§3)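 Transplanted tumor in mice, given i.p. once daily for 6 consecutive days starting 24 h after implantation. Doses span 10-150 mg/kg per day as fine suspensions homogenized in a few drops of 20% aqueous Tween 80 and made up with isotonic saline. Groups of five; vehicle-injected tumor-bearing controls. %T/C = mean survival time treated/control × 100. Value is the daily dose giving maximum %T/C.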

L1210 = test: Antitumor activity against L1210 leukemia cells in mice, activity is expressed as optimal effective dose.; type: functional, Mus musculus; method in brief: as §3
Mus musculus [4] = species on record: Mus musculus; test: Antitumor activity against L1210 leukemia cells in mice calculated as average change in body weight from onset to termination of therapy; type: functional; method in brief: as §2
[5] = Antitumor activity against B16 melanoma cells in mice, activity is expressed as average survival time of treated/control animals x 100.; type: functional, Mus musculus; method in brief: as §1
Mus musculus [6] = species on record: Mus musculus; test: Antitumor activity against B16 melanoma cells in mice, activity is expressed as optimal effective dose; type: functional; method in brief: as §3

| SMILES | T/C (Mus musculus [1]) [%] | Weight change [2] [%] | Dose (Mus musculus [3]) [mg/kg] | Dose (L1210) [mg/kg] | Weight change (Mus musculus [4]) [%] | T/C [5] [%] | Dose (Mus musculus [6]) [mg/kg] |
| --- | --- | --- | --- | --- | --- | --- | --- |
| CCS(=O)(=O)NN(C)S(=O)(=O)c1ccc(C)cc1 | 162 | -1.1 | 50 | 30 | -2.6 |  |  |
| COc1ccc(S(=O)(=O)NN(C)S(=O)(=O)c2ccc(C)cc2)cc1 |  | 9.1 | 100 | 100 | 7.8 | 200 |  |
| Cc1ccc(S(=O)(=O)NN(C)S(=O)(=O)c2ccc(Cl)cc2)cc1 |  | -0.4 | 50 | 100 | 5.5 |  |  |
| Cc1ccc(S(=O)(=O)N(C)NS(=O)(=O)c2ccccc2)cc1 |  | 8.5 | 150 | 50 | 2 |  |  |
| CN(NS(=O)(=O)c1ccc(Cl)cc1)S(=O)(=O)c1ccc(Cl)cc1 |  | 4.8 | 50 | 150 | 1.3 | 163 |  |
| COc1ccc(S(=O)(=O)N(C)NS(=O)(=O)c2ccc(C)cc2)cc1 |  | -14 | 100 | 150 | 9.8 |  |  |
| Cc1ccc(S(=O)(=O)N(C)NS(C)(=O)=O)cc1 |  | -1.9 | 10 | 30 | -7.9 |  |  |
| Cc1ccc(S(=O)(=O)N(C)NS(=O)(=O)c2ccc(Cl)cc2)cc1 |  | 2.9 | 50 | 50 | 3.7 |  |  |
| COc1ccc(S(=O)(=O)NN(C)S(=O)(=O)c2ccccc2)cc1 |  | -5.9 | 50 | 50 | 4.5 |  |  |
| Cc1ccc(S(=O)(=O)NN(C)S(=O)(=O)c2ccccc2)cc1 |  | 0.8 | 50 | 50 | 10.7 |  |  |
| CN(NS(=O)(=O)c1ccc(Br)cc1)S(=O)(=O)Cc1ccccc1 |  | 4.7 |  |  |  |  | 50 |
| COc1ccc(S(=O)(=O)NN(C)S(=O)(=O)c2ccc(OC)cc2)cc1 |  | -2.4 | 100 | 50 |  | 191 |  |
| Cc1ccc(S(=O)(=O)NN(C)S(=O)(=O)c2ccc(I)cc2)cc1 |  | 1.4 | 50 |  |  |  |  |
| CN(NS(=O)(=O)c1ccccc1)S(=O)(=O)Cc1ccccc1 |  | -1.5 | 50 | 50 | -3.1 |  |  |
| COc1ccc(S(=O)(=O)N(C)NS(=O)(=O)c2ccccc2)cc1 | 142 | 4.7 | 100 | 100 | -3.9 |  |  |
| CN(NS(=O)(=O)Cc1ccccc1)S(=O)(=O)Cc1ccccc1 |  | -17.1 | 150 |  |  |  |  |
| COc1ccc(S(=O)(=O)N(C)NS(=O)(=O)Cc2ccccc2)cc1 | 153 | 2.1 | 50 | 50 | 1.5 | 160 |  |
| CN(NS(=O)(=O)c1ccc(Br)cc1)S(=O)(=O)c1ccccc1 |  | -1.6 | 50 |  |  |  |  |
| CN(NS(=O)(=O)c1ccccc1)S(=O)(=O)c1ccc(Cl)cc1 | 115 | 2.3 | 50 | 50 | 6.8 |  |  |
| Cc1ccc(S(=O)(=O)NN(C)S(=O)(=O)c2ccc(C)cc2)cc1 |  | -2.7 | 150 | 50 | 3.7 |  |  |
| CN(NS(=O)(=O)Cc1ccccc1)S(=O)(=O)c1ccccc1 |  | 2.2 | 100 |  |  | 186 |  |
| CC(=O)Nc1ccc(S(=O)(=O)N(C)NS(=O)(=O)c2ccc(Br)cc2)cc1 |  | -5.7 |  |  |  |  | 150 |
| Cc1ccc(S(=O)(=O)NN(C)S(C)(=O)=O)cc1 | 186 | -8.6 | 60 | 40 | -12.3 | 256 |  |
| CN(NS(=O)(=O)c1ccc(Cl)cc1)S(=O)(=O)Cc1ccccc1 |  | 1.4 | 50 | 50 | 10.2 |  |  |
| CN(NS(=O)(=O)/C=C/c1ccccc1)S(=O)(=O)c1ccc(Cl)cc1 |  | 1.1 | 50 |  |  |  |  |
| CCS(=O)(=O)NN(C)S(=O)(=O)c1ccc(Cl)cc1 |  | -0.1 | 10 |  |  |  |  |

| SMILES | T/C (Mus musculus [1]) [%] | Weight change [2] [%] | Dose (Mus musculus [3]) [mg/kg] | Dose (L1210) [mg/kg] | Weight change (Mus musculus [4]) [%] | T/C [5] [%] | Dose (Mus musculus [6]) [mg/kg] |
| --- | --- | --- | --- | --- | --- | --- | --- |
| CCS(=O)(=O)NN(C)S(=O)(=O)c1ccc(Br)cc1 |  | 4.5 |  |  |  | 190 | 30 |
| CN(NS(=O)(=O)/C=C/c1ccccc1)S(=O)(=O)c1ccc(Br)cc1 |  | 0.7 |  |  |  |  | 100 |
| CN(NS(=O)(=O)/C=C/c1ccccc1)S(=O)(=O)/C=C/c1ccccc1 |  | 2 |  |  |  |  | 50 |
| Cc1ccc(S(=O)(=O)N(C)NS(=O)(=O)c2ccc([N+](=O)[O-])cc2)cc1 |  | 1.4 | 100 |  |  |  |  |
| COc1ccc(S(=O)(=O)N(C)NS(C)(=O)=O)cc1 |  | -7.5 | 20 | 20 | -6.4 |  |  |
| CN(NS(=O)(=O)c1ccc(Cl)cc1)S(=O)(=O)c1ccccc1 |  | -2.9 | 100 | 50 | 14.6 |  |  |
| CN(NS(=O)(=O)c1ccccc1)S(=O)(=O)c1ccc2ccccc2c1 |  | 5.1 | 50 | 100 | 1.8 |  |  |
| CN(NS(=O)(=O)c1ccc2ccccc2c1)S(=O)(=O)Cc1ccccc1 |  |  | 50 | 50 | 10.3 | 179 |  |
| CN(NS(=O)(=O)c1ccc2ccccc2c1)S(=O)(=O)c1ccccc1 |  | 2.5 | 50 |  |  |  |  |
| CCS(=O)(=O)NN(C)S(=O)(=O)c1ccc(OC)cc1 | 149 |  |  | 50 | -8.7 |  |  |
| CN(NS(=O)(=O)c1ccc2ccccc2c1)S(=O)(=O)c1ccc(Cl)cc1 |  | -4 | 50 | 100 | 9 |  |  |
| Cc1ccc(S(=O)(=O)NN(C)S(=O)(=O)c2ccc3ccccc3c2)cc1 | 120 |  |  | 75 | 8.6 |  |  |
| Cc1ccc(S(=O)(=O)NN(C)S(=O)(=O)Cc2ccccc2)cc1 | 126 | 1 | 50 | 100 | 0.3 |  |  |
| COc1ccc(S(=O)(=O)NN(C)S(=O)(=O)Cc2ccccc2)cc1 |  | 0.2 | 150 |  |  |  |  |
| CN(NS(=O)(=O)c1ccc(Cl)cc1)S(C)(=O)=O | 214 | -8.7 | 60 | 60 | -9.4 | 219 |  |
| Cc1ccc(S(=O)(=O)N(C)NS(=O)(=O)c2ccc3ccccc3c2)cc1 |  |  |  | 75 | 9.3 |  |  |
| CN(NS(C)(=O)=O)S(=O)(=O)c1ccc(Br)cc1 |  | 4.2 |  |  |  | 225 | 20 |
| CN(NS(=O)(=O)c1ccccc1)S(=O)(=O)c1ccccc1 |  | -2.3 | 100 | 50 | -4.8 | 175 |  |
| COc1ccc(S(=O)(=O)NN(C)S(=O)(=O)c2ccc(Cl)cc2)cc1 | 130 | 1 | 50 | 150 | -4.3 | 189 |  |
| CN(NS(=O)(=O)c1ccc(Cl)cc1)S(=O)(=O)c1ccc(Br)cc1 |  | 2 |  |  |  |  | 200 |
| CCS(=O)(=O)NN(C)S(=O)(=O)c1ccc(I)cc1 |  | 5.2 | 30 |  |  | 177 |  |
| CN(NS(C)(=O)=O)S(=O)(=O)c1ccc2ccccc2c1 |  | 1.4 | 20 |  |  | 193 |  |
| CN(NS(C)(=O)=O)S(=O)(=O)Cc1ccccc1 | 165 | 1.9 | 30 | 20 | 6.7 |  |  |
| CN(NS(C)(=O)=O)S(=O)(=O)c1ccc(Cl)cc1 |  | -1.4 | 20 | 20 | 5.3 |  |  |
| COc1ccc(S(=O)(=O)N(C)NS(=O)(=O)c2ccc3ccccc3c2)cc1 |  | -0.1 | 100 |  |  |  |  |
| CN(NS(C)(=O)=O)S(=O)(=O)c1ccc(I)cc1 |  | 4 | 40 |  |  |  |  |
